Screens (PubChem)
Rad51 HR inh: Rad51 (human) homologous recombination inhibition | AID 1385 | inhibition, % at 10 µM | hRad51 DNA strand exchange, fluorescence dequenching | hit rate 0.085% among 200,000;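 active = inhibition above 40% at the single screening dose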;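 also: 0% = DMSO control wells and 100% = blanks with heterologous ssDNA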
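Assay system: Human Rad51 nucleoprotein filaments preassembled on unlabelled ssDNA | Reagent: Donor/quencher-labelled 47-bp dsDNA substrate | Doses: One concentration, 10 µM final | Times: 37 °C 15-min filament assembly, 30-min compound preincubation, 15-min exchange | Technique: Fluorescein emission 520 nm, excitation 485 nm | Benchmarks: Plate control and blank wells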
Autophagy mod: modulators of autophagy | MEF GFP-LC3 puncta imaging; test concentration mostly 10 µM | calls only at 10 µM (by protocol) | hit rate 0.98% among 190,000;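 active = percentage of spot-positive cells more than 3 SD above its plate mean, without a fluorescence outlier flag or 80% toxicity; inconclusive = no clear call, values can overlap the other calls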;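 also: spot-positive cell cutoff set from DMSO-treated cells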
Insulin prom up: MIN6 insulin promoter up-regulation. AID 1625. z-score at 5 µM. MIN6 insulin promoter-GFP reporter, high-content imaging; stronger effect = higher value. hit rate 0.3% among 190,000;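 active = z-score above 3 at 5 µM with at least 500 cells counted in the well; inconclusive = wells under 500 cells, flagged as cytotoxic or low count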
SKKanGAS inh: inhibitors of SKKanGAS S. pyogenes growth in kanamycin (SK-promoter or general growth effect). BacTiter-Glo, 6 h. inhibition, % at 7.5 µM. hit rate 1.3% among 300,000. AID 1662;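 active = mean replicate score, as percent of positive control median, at least 50; inconclusive = mean below 50 but one replicate at or above 50; inactive = mean and every replicate below 50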;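 also: strain carries kanamycin resistance gene driven by streptokinase promoter and grows in 40 µg/ml kanamycin; loss of luminescence reflects streptokinase promoter inhibition or plain growth inhibition; 0% = median of DMSO wells and 100% = positive control at its reference dose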
WT yeast gro inh: growth inhibition of WT yeast, mitochondrial fusion screen. mitochondrial fusion phenotypic screen, WT strain. inhibition, % at 10 µM. hit rate 2.1% among 190,000. AID 1362; in the data active = inhibition above about 58%; tested in S. cerevisiae
KCC2 mod: modulators of human KCC2 chloride dependent transport. Q9H2X9. KCC2 cells, thallium flux FluoZin-2 fluorescence. B-score of Tl+ flux slope (higher = more flux/activation; lower = inhibition) at 10 µM. hit rate 2.2% among 190,000. AID 1456;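 active = thallium flux slope and its plate-corrected score both differing from the plate sample mean at a set confidence after two filtering rounds, in either direction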;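 also: slope of fluorescence scaled to starting intensity during 10 to 20 s after thallium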
The depositor's hits bear a star; i = inactive; ? = inconclusive; / = no result given; + = active, no number. Sampled rows, rich in hits. Any-hit rate of the full collection: about 4.2%.

SMILES	Rad51 HR inh	Autophagy mod	Insulin prom up	SKKanGAS inh	WT yeast gro inh	KCC2 mod
O=C(Nc1ccc(Cl)c(C(F)(F)F)c1)c1ccco1	-1	i	-1.1	/	72*	-0.97
O=C1CCC/C(=N\NC(=O)c2ccc(COc3ccccc3-c3ccccc3)cc2)C1	3	i	-0.19	-2	-9	0.0034
CCOc1ccc(-n2c(O)c(/C=N/NC(=O)C3COc4ccccc4O3)c3ccccc3c2=O)cc1 (stereo not drawn)	1	i	/	73*	-9	-2.6
Cc1ccc(NC(=O)C(OC(=O)c2ccc(O)cc2)c2ccccc2)cc1Cl (stereo not drawn)	-9	i	0.4	29	89*	-0.44
Cc1ccc(C(=O)c2coc3c2C(=O)C(=O)c2ccccc2-3)cc1	/	i	-0.08	9	95	-0.37
c1ccc2c(c1)OCC(c1csc3ncnc(N4CCOCC4)c13)O2 (stereo not drawn)	-12	i	-0.08	4	16	0.78
Cc1cc2c3c(c1)C1(SCC(=O)N1c1ccc(F)cc1)C(=O)N3C(C)(C)CC2C (stereo not drawn)	-3	i	-0.02	6	63*	-0.83
Cc1ccc(-c2csc(NC(=O)CSc3nc(C)cc(=O)[nH]3)n2)cc1	3	i	0.95	23	33	-4.2*
CSc1ccc(/C=N/NC(=O)CNc2ccc3ccccc3c2)cc1	/	i	-0.54	14	65*	0.45
Cc1onc(-c2ccccc2)c1CNS(=O)(=O)c1ccccc1[N+](=O)[O-]	9	/	-0.3	7	/	0.14
Cc1cccc(N(C)C(=S)Oc2ccc3ccccc3c2)c1	-11	i	/	1	62*	-0.81
Cc1cccc(NC(=O)N2CCCC(CNC(=O)c3ccccc3Cl)C2)c1C (stereo not drawn)	/	/	/	2	/	/
CCOC(=O)C1=C(C)n2c(s/c(=C/c3cccc([N+](=O)[O-])c3)c2=O)=NC1c1ccc(O)c(OC)c1 (stereo not drawn)	1	i	-0.61	67*	70*	0.21
CC/C(C)=N/Nc1cccc([N+](=O)[O-])c1	-5	i	-0.34	1	67*	0.14
CCCCNC(=O)O/N=C(\N)CS(=O)(=O)C(C)(C)C	7	/	0.67	-2	/	0.79
Cc1[nH]c2c(C)cccc2c1CCNS(=O)(=O)c1cccc([N+](=O)[O-])c1	0	+	/	4	5	-1.8
CCOC(=O)C1CCN(C(=O)c2ccc3c(=O)n4nc(Nc5cc(C)ccc5C)sc4nc3c2)CC1	/	/	/	50*	/	/
NNC(=O)c1cc(-c2cccs2)nc2ccccc12	7	/	-1	2	/	0.39
O=c1ccc(-c2nc3ccccc3n2Cc2ccccc2Cl)c[nH]1	/	i	-1.6	5	29	0.67
CCCCC(=O)Nc1ccc(C(=O)NNC(=S)NC(=O)c2cccs2)cc1	1	i	0.28	67*	-16	0.88
O=C(Cn1nc(CNc2ccc(Cl)cc2)[n+]2c1CCCCC2)c1ccc(Br)cc1	/	i	-0.41	84*	8	-0.17
CCn1c(SCC(=O)Nc2ccc(F)cc2)nnc1-c1cnccn1	/	/	/	0	/	/
Cc1ccc(N/N=C2\CS(=O)(=O)N(C)c3ccsc32)cc1	4	i	0.46	101*	52	/
C=CCOc1ccc2ccccc2c1CNCCCN1CCOCC1	/	i	-2	-2	64*	0.038
COc1ccc(NC(=O)C2CC(=O)N/C(=N/N=C/c3ccccc3)S2)cc1 (stereo not drawn)	/	/	-0.1	-2	/	-0.31
SMILES	Rad51 HR inh	Autophagy mod	Insulin prom up	SKKanGAS inh	WT yeast gro inh	KCC2 mod
O=c1c2ccccc2nc2c3ccccc3c(NCCN3CCOCC3)nn12	-3	+	/	6	-4	-0.087
Cc1ccc(Nc2nc(N)nc(CN3CCN(c4ccccc4)CC3)n2)cc1Cl	2	i	-0.53	87*	32	-1
COc1cccc(/C=N/Nc2ncnc(Cl)c2N)c1O	-9	i	?	36	55	-0.32
CN(C)S(=O)(=O)c1ccc(NC(=S)NC(=O)c2ccc(Br)o2)cc1	-6	i	0.85	1	8	13*
CC(C)=NOc1nc(NC(=O)NS(=O)(=O)c2ccccc2Cl)nc(N(C)C)n1	/	/	/	-6	/	/
O=C1C=C(Nc2ccccc2O)c2ccccc2C1=O	-6	i	/	52*	27	0.007
COc1cccc(NC(=O)Nc2nc(SC(C)(C)C)ns2)c1	/	/	/	55*	/	/
CCn1cnc2c1c(=O)n(CC(=O)OC(C)C(N)=O)c(=O)n2Cc1ccccc1 (stereo not drawn)	/	/	/	1	/	/
CC(=O)C1=C(c2ccc(Br)cc2)C(=O)c2ccccc2C1=O	/	i	?	66*	93*	-0.8
Cc1ccccc1C(=O)NNC(=S)NC(=O)c1ccc(Cl)cc1Cl	6	i	0.15	28	-9	28*
COc1ccc(C)cc1NC(=O)CN1C(=O)COc2ccc(S(=O)(=O)N3CCOCC3)cc21	/	/	/	7	/	/
O=C1CCc2cc(S(=O)(=O)NC3CCCCC3)cc3c2N1CC3	/	/	/	-2	/	/
Cc1nc(C)c(C(=O)Nc2ccc(Oc3ccccc3)cc2)o1	10	i	-0.5	3	14	-4*
CCc1cccc(C)c1NC(=O)Nc1c(Br)cnn1C	/	/	/	1	/	/
CCN1/C(=C/C=C/C=C/c2sc3ccccc3[n+]2CC)Sc2ccccc21	-11	i	/	104*	86	-0.96
Cc1cc(NC(=O)Nc2cccc([N+](=O)[O-])c2)no1	7	i	1	1	-9	-0.85
c1ccc(CCNc2nc(-c3ccccn3)nc3ccccc23)cc1	2	/	-5.7	113*	/	-1.7
CCOC(=O)COc1ccc2ccccc2c1/C=C/[N+](=O)[O-]	5	i	0.45	11	86*	-0.34
Cc1cc(C)cc(N2C(=O)CSC2c2ccccn2)c1 (stereo not drawn)	20	i	-0.11	-8	-13	0.007
O=C1N(c2ccccc2)C[C@@H]2C[C@@H](c3cc4ccccc4o3)N3CCC[C@@]123	-106	i	-5.5	0	17	-2
O=C(Cc1cccs1)NNC(=S)NC(=O)c1ccccc1	-1	i	-0.11	56*	11	3.3
CCC(C(=O)Nc1ccc(OC)c(Cl)c1)c1ccccc1 (stereo not drawn)	5	i	0.17	12	59*	0.015
COC(=O)Cc1ccc(N(Cc2ccccc2F)S(=O)(=O)c2ccc(C)cc2)cc1	/	i	-0.24	3	72*	-0.54
COC(=O)CCCCC(=O)C1C(=O)CC(C)(C)C(C(=O)OC)C1=O (stereo not drawn)	-1	i	-0.37	5	0	0.57
